In the library only some 1.9% were active in any assay of this set; here they are far more common.
MC4R ag barr: agonists of human melanocortin 4 receptor (MC4R) beta-arrestin | P32245 | U2OS MC4R beta-arrestin complementation, luminescence; percent of melanotan II response, DMSO zero | activation, % at 8.9 µM | 360,000 tested, 0.98% active | AID 540308;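 active means activation above a per-plate cutoff, the mean activation of sample wells on that plate plus 3 SD, cut at about 8% in these data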
NTR1 agonist: agonists of human neurotensin receptor NTR1; NTR1-U2OS beta-arrestin-GFP spot imaging, agonist mode; 330,000 tested, 0.17% active; activation, % at 20 µM; P30989;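 active means activation at or above 40% of the spot to cytoplasm intensity ratio, with at least 20 cells analyzed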;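 further: 0% = DMSO without peptide and 100% = 100 nM NTR1 peptide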
TLR4-MyD88 BLA: TLR4-MyD88 interaction inhibition in cells; HeLa CL3-4 TLR4/MyD88 BLA complementation, FRET ratio; inhibition, % at 8.4 µM; 200,000 tested, 0.18% active; O00206+Q99836; in the data active means inhibition above about 25%;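 further: 0% = vehicle and 100% = reference inhibitor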
MC4R antagonist: human MC4R antagonism in cAMP assay; MC4R-expressing cells, MTII-stimulated cAMP, LANCE TR-FRET; AID 540295; inhibition, % at 6.5 µM; 360,000 tested, 0.48% active;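 active means inhibition above its plate's cutoff, the mean of tested wells on that plate plus 3 SD, cut at about 29% in these data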;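 further: 0% = Melanotan II alone and 100% = Melanotan II plus saturating MCL0020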
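System: U2OS cells stably expressing human melanocortin 4 receptor (MC4R). Reagent: Melanotan II challenge after compound preincubation. Doses: 6.5 µM. Times: 30-min compound, 1-h challenge, 1-h detection, room temperature. Measured by: TR-FRET with Eu-cAMP and labeled anti-cAMP, 671 nm. Replicates: singlicate.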
NOD2 RIPK2 PPI: NOD2-RIPK2 protein interaction inhibition | inhibition, % at 4.98 µM | AID 624267 | O43353 | 360,000 tested, 0.38% active | CHO BLA complementation NOD2-RIPK2, CCF4 ratio; in the data active means inhibition above about 21%;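 further: 0% = vehicle only and 100% = reference blocker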
TLR9-MyD88 inh: inhibitors of human TLR9-MyD88 binding | CHO BLA complementation TLR9-MyD88, CCF4 FRET ratio | inhibition, % at 4.98 µM | 340,000 tested, 0.21% active | AID 504734;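 active means inhibition above the mean over all tested compounds plus 3 SD, cut at about 21% in these data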;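 further: 0% = DMSO only wells and 100% = clavulanate BLA inhibitor control wells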
NTR1 ag confirm: confirmation of agonists of human NTR1; shares compounds with NTR1 agonist; NTR1-U2OS beta-arrestin-GFP translocation imaging; activation, % at 20 µM; 480 tested, 38% active;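 active means mean activation at 20 µM of at least 40%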;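 further: 0% = DMSO without peptide and 100% = 100 nM NTR1 peptide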
cAMP nonselect: U2OS forskolin cAMP inhibition counter-screen | 1,600 tested, 26% active | parental U2OS, LANCE TR-FRET | AID 602193 | shares compounds with MC4R antagonist | inhibition, % at 6.5 µM;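 active means mean inhibition over triplicates above the low-control well mean plus 3 SD, set per campaign, cut at about 13% in these data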;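 further: signal is single emission at 671 nm which falls as cellular cAMP rises; 0% = forskolin-stimulated wells and 100% = buffer without forskolin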
MC4R cAMP antag: human MC4R cAMP antagonism confirmation; MC4R-expressing cells, MTII-stimulated cAMP, TR-FRET; inhibition, % at 6.5 µM; AID 602195; shares compounds with MC4R antagonist; 1,600 tested, 27% active; in the data active means inhibition above about 29%;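 further: 0% = agonist stimulated wells alone and 100% = agonist stimulated wells plus saturating reference antagonist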
MC4R barr conf: human MC4R beta-arrestin agonism confirmation; AID 602192; U2OS MC4R beta-arrestin recruitment, luminescence; scaled DMSO 0%, Melanotan II 100%; activation, % at 8.9 µM; 2,400 tested, 31% active; shares compounds with MC4R ag barr;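 active means mean activation across replicates above the hit cutoff set in the earlier primary screen, cut at about 8% in these data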
MOR DOR agonist: OPRM1-OPRD1 heterodimer agonism counter-screen; shares compounds with MC4R ag barr; 2,400 tested, 5.8% active; U2OS PathHunter beta-arrestin, beta-gal luminescence; percent of deltorphin B response, DMSO zero; activation, % at 9.2 µM; AID 602194;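 active means mean activation across replicates exceeds the hit threshold derived in the earlier primary screen, cut at about 18% in these data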;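 further: 100% = deltorphin B at 0.9 µM final and 0% = DMSO alone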
Target sequence (P35372 whole entry, looked up): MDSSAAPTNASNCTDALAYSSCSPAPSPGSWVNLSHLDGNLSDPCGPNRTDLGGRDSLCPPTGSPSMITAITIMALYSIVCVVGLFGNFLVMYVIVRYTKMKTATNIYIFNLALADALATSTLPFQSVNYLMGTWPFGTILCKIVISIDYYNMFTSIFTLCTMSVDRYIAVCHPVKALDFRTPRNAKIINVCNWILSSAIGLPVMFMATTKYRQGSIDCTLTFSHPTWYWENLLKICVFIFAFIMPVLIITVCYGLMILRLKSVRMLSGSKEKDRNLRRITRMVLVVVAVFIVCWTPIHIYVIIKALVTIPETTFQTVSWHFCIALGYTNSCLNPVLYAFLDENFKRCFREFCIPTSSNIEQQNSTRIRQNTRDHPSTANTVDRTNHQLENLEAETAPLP
Target sequence (P41143 whole entry, looked up): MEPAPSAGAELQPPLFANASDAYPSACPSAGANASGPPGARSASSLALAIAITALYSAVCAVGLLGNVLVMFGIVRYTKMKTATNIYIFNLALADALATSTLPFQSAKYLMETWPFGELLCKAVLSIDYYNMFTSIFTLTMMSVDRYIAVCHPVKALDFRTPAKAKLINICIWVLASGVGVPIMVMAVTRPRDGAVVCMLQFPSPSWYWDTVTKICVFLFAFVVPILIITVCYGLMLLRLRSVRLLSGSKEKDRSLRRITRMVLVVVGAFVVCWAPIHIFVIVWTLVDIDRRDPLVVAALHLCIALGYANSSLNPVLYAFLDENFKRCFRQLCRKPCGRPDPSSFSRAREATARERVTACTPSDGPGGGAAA
NOD2-RIPK2 conf: confirmation of human NOD2-RIPK2 interaction inhibitors | 1,200 tested, 70% active | shares compounds with NOD2 RIPK2 PPI | CHO cells, NOD2-RIPK2 BLA complementation, CCF4 FRET | AID 624370 | inhibition, % at 4.98 µM;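 active means mean inhibition across replicates above a set limit taken from the earlier primary screen, cut at about 21% in these data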;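 further: 0% = DMSO-only wells and the high end = clavulanate BLA-blocked wells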
NOD2 BLA counter: counter-screen for NOD2-RIPK2 interaction inhibitors: BLA reporter. shares compounds with NOD2 RIPK2 PPI. CHO BLA reporter, CCF4 FRET ratio, counterscreen. inhibition, % at 4.98 µM. 1,200 tested, 57% active. AID 624371;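 active means mean inhibition above the low-control mean inhibition plus three low-control SD, cut at about 11% in these data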;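 further: 0% = DMSO only wells and 100% = clavulanate high control wells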
Starred values were filed as active, the others as inactive; . = no result given.

SMILES | MC4R ag barr | NTR1 agonist | TLR4-MyD88 BLA | MC4R antagonist | NOD2 RIPK2 PPI | TLR9-MyD88 inh | NTR1 ag confirm | MC4R barr conf | MOR DOR agonist | others
O=C(c1ccc(Br)cc1)C(CN1CCOCC1)c1ccccc1 (stereo not drawn) | 2 | 60* | . | 41* | 26* | 14 | 71* | . | . | cAMP nonselect=9;MC4R cAMP antag=22;NOD2-RIPK2 conf=27*;NOD2 BLA counter=-3
CC(=O)c1cccc(Nc2c3c(nc4ccccc24)CCC3)c1 | 0 | 2 | . | -25 | 12 | 6 | . | . | .
COc1ccc(S(=O)(=O)NC(=O)C2(C)CCN2C(=O)C2(c3ccc(Cl)cc3)CCC2)cc1 (stereo not drawn) | 2 | . | . | 6 | -1 | . | . | . | .
CC1CCN(CCCNC(=O)c2ccc3c(=O)n(Cc4ccc(Cl)cc4)c(=S)[nH]c3c2)CC1 | 13* | 52* | 8 | 4 | 13 | 9 | 57* | 9.9* | 9
Cc1c(C#N)c(NC(=O)c2cccc(Cl)c2)n(Cc2ccccc2)c1C | 0 | 4 | 7 | 5 | 0 | -5 | . | . | .
COc1ccc(OCC(O)CNC(=O)c2ccccc2)cc1 (stereo not drawn) | 0 | -2 | . | 4 | 4 | -4 | . | . | .
C[C@H]1CN([C@@H](C)CO)C(=O)CCCn2cc(nn2)CO[C@@H]1CN(C)C(=O)Nc1cccc(Oc2ccccn2)c1 | -1 | . | . | 1 | 3 | -7 | . | . | .
CC1=NNC(=O)/C1=C\c1cn(-c2ccccc2)nc1-c1ccc(Cl)cc1 | 17* | 101* | 10 | 31* | 2 | 0 | 78* | 33* | 6 | cAMP nonselect=2;MC4R cAMP antag=14
Nc1c(C(=O)Nc2ccc(S(=O)(=O)N3CCCC3)cc2)sc2nc3ccc(OC(F)(F)F)cc3cc12 | 14* | 87* | 4 | 16 | -12 | 1 | 22 | 12* | 14
C/C=C\C=C/C(=O)Nc1cccc(C2=NOC3(C2)C[C@@H](C(N)=O)N(C(=O)COc2ccc(Cl)cc2)C3)c1 (stereo partly drawn) | 0 | 16 | . | 3 | -1 | -7 | . | . | .
CCCCCCCCCn1c2c(c(=N)c3c1CCC3)CCCC2 | 13* | 72* | 17 | -1 | 24* | . | 79* | 6 | 7
O=CN1N=C(c2ccccc2)CC1c1ccc(Cl)cc1 (stereo not drawn) | 1 | 0 | . | 16 | 10 | 5 | . | . | .
O=C(N/N=C/c1c[nH]c2ccccc12)C1CC1(c1ccccc1)c1ccccc1 (stereo not drawn) | 19* | 54* | -13 | 13 | 3 | -3 | 41* | 16* | 8
Cc1c(CN2CCC(CO)(CCOc3ccccc3)CC2)[nH]c2c(Cl)cccc12 | 22* | 67* | 14 | 5 | 0 | -2 | 34 | 19* | 17
Cn1ccnc1Sc1cc(NCCCO)c([N+](=O)[O-])c2nonc12 | -4 | 45* | 4 | -28 | 27* | 13 | 72* | . | . | NOD2-RIPK2 conf=31*;NOD2 BLA counter=8
Cc1ccc(CN2CCC(c3cc(-c4ccc(Cl)cc4)n[nH]3)CC2)cc1 | 10* | 61* | . | 2 | 12 | 7 | 6 | 19* | 10
NC(=S)N/N=C/c1ccccc1OCCSc1ccc(Cl)cc1 | 11* | 43* | -10 | -13 | 4 | -1 | 27 | 1 | 6
CCOc1cccc(/C=N/Nc2ccc(S(=O)(=O)N(CC)CC)cn2)c1O | 2 | 6 | 3 | 20 | -6 | -7 | . | . | .
CC(O)(c1cccc(F)c1)c1nc(-c2cncnc2)cs1 (stereo not drawn) | 1 | . | . | 7 | -7 | . | . | . | .
O=C1[C@@H]2Cc3c([nH]c4ccccc34)C(c3ccccc3)N2C(=O)CN1C1CCN(Cc2ccccc2)CC1 (stereo partly drawn) | 3 | 4 | . | -6 | 10 | -19 | . | . | .
CCc1ccc2c(c1)/C(=C/C(=O)c1cccs1)C(=O)N2 | -3 | 42* | 17 | 0 | 47* | 11 | 57* | . | . | NOD2-RIPK2 conf=42*;NOD2 BLA counter=2
COc1cc(O)c(CC=C(C)C)c(O)c1C(=O)CCc1ccc(O)cc1 | 36* | 55* | . | -4 | -3 | 12 | 28 | 32* | 6
Oc1ccc(C[C@@H]2CNC(=S)N2CCCCC2CCCCC2)cc1 | 14* | 44* | -10 | 1 | -7 | -6 | 32 | 11* | 3
Cc1cccc(C(=O)Oc2ccc(/C=N/NC(=O)c3ccc(O)cc3)cc2)c1 | 16* | 53* | . | 0 | -4 | -11 | 14 | 6 | 3
CC(C)c1ccc(/C=N/NC(=O)CN(c2cccc(Cl)c2Cl)S(C)(=O)=O)cc1 | 22* | 48* | -1 | 0 | 0 | -3 | 40 | 6 | 8
SMILES | MC4R ag barr | NTR1 agonist | TLR4-MyD88 BLA | MC4R antagonist | NOD2 RIPK2 PPI | TLR9-MyD88 inh | NTR1 ag confirm | MC4R barr conf | MOR DOR agonist | others
COCCN(C(=O)C(C)C)c1nnc(-c2ccc(C)cc2)s1 | -1 | -2 | -1 | 0 | 6 | -1 | . | . | .
CCOC(=O)CSc1nnc(-c2ccccc2)o1 | -1 | 1 | 22 | 9 | 0 | 3 | . | . | .
CCC(=O)N1CCc2cc(S(=O)(=O)CCC(=O)Nc3ccc(OC)c(OC)c3)ccc21 | -1 | 3 | 2 | 4 | 5 | -2 | . | . | .
COC(=O)c1ccc2c(c1)C(C)(C)C(/C=C/c1ccc(O)cc1)=[N+]2C | -6 | 46* | -5 | -3 | 26* | 16 | 51* | . | . | NOD2-RIPK2 conf=71*;NOD2 BLA counter=-5
Cc1cc(C(C)(C)C)oc1C(=O)N(CC(=O)NC1CCCC1)Cc1ccccc1Cl | 1 | 9 | -2 | 14 | -5 | -8 | . | . | .
O=C(CN1C(=O)c2ccccc2S1(=O)=O)Nc1ccc(S(=O)(=O)Nc2ncccn2)cc1 | -3 | -1 | . | -2 | -8 | 1 | . | . | .
CCCCOc1ccc(NC(=O)CN2CCN(Cc3ccccc3)CC2)cc1 | -2 | 2 | . | 0 | -6 | -9 | . | . | .
COC(=O)CN1C(=O)COc2ccc(S(=O)(=O)N3CCCCCC3)cc21 | 1 | 0 | . | 2 | -9 | -5 | . | . | .

Screens deposited in PubChem by several laboratories.
